The text below walks through data of ChEMBL document CHEMBL4393719, “Tetrahydro-3-benzazepines with fluorinated side chains as NMDA and σ1 receptor antagonists: Synthesis, receptor affinity, selectivity and antiallodynic activity” (Eur J Med Chem, 2019).

The structures appear in SMILES notation. Calls of active or inactive are those of the source. Where only a bound is given, the exact number is not on record here.

A short description of data set [1]: Stability of compound in phosphate buffer at pH 7.4 after 24 hrs by HPLC analysis. The class given is physicochemical. Particulars: pH 7.4, 24 h. In short, it runs like this:
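Compound (25 μL of 10 mM DMSO stock) added to 1 mL aqueous buffered solution, pH 2 or pH 7.4, stirred 24 h at room temperature, analyzed by HPLC-MS; deemed stable if peak area remained 95–105%.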

Data set [2] has as its target Histamine H1 receptor (Homo sapiens) (UniProt P35367). The data set can be described thus: Displacement of [3H]pyrilamine from human recombinant histamine H1 receptor at 1 uM after 90 mins by scintillation counting method relative to control. In short, it runs like this: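 Human H1 receptor-enriched membranes (25 μg) with 2.4 nM [3H]pyrilamine in Na+/K+ phosphate buffer pH 7.4, 0.1% DMSO, 90 min, 25 °C; 10 μM triprolidine for nonspecific binding. Single 1 μM test concentration; filtration-based readout of displacement.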
A general note: In a radioligand displacement assay an active substance lowers the binding of a labelled ligand.

Data set [3] deals with Voltage-gated inwardly rectifying potassium channel KCNH2 (Homo sapiens, UniProt Q12809). Description: Inhibition of human ERG expressed in CHO cells at -80 mV holding potential by automated patch clamp electrophysiology assay. The class given is cell-based. For orientation: In patch-clamp work, channel activity is measured electrically.
Voltage-gated inwardly rectifying potassium channel KCNH2, sequence (Q12809 whole entry): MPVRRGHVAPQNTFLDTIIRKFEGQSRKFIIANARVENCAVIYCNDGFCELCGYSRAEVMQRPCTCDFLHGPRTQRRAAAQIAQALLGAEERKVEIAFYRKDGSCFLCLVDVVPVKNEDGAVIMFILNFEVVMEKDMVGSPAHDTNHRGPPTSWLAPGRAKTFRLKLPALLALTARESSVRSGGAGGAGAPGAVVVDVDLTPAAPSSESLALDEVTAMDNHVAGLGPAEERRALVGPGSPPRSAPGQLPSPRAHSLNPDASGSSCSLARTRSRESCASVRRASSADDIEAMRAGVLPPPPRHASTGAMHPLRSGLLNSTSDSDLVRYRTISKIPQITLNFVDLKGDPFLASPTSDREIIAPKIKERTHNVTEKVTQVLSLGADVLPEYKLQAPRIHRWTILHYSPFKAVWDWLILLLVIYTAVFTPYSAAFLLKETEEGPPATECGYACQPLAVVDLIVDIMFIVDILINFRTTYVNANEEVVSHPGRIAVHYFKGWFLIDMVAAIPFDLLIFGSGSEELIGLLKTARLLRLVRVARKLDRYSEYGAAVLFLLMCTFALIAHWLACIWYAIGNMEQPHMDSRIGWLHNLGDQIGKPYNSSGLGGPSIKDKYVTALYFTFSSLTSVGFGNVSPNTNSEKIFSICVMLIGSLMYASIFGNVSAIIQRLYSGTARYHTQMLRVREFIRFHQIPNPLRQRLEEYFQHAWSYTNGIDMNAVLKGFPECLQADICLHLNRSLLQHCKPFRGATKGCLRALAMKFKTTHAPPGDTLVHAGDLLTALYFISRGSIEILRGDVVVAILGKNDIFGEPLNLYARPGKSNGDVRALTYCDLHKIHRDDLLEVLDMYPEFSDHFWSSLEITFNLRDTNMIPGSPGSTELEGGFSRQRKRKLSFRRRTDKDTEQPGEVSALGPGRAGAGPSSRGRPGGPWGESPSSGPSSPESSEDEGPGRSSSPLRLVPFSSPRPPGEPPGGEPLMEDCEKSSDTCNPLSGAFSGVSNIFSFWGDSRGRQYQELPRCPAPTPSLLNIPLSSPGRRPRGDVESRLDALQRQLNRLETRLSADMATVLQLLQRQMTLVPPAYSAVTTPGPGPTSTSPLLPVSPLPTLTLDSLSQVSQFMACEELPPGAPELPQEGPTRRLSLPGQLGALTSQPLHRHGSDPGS
Data set [4] deals with Mus musculus. The data set can be described thus: Antiallodynic activity in CD-1 mouse model of capsaicin-induced mechanical allodynia assessed as increase in paw withdrawal threshold at 32 mg/kg, sc administered 30 mins before capsaicin addition and measured after 15 mins in presence of sigma1 receptor agonist PRE-084 by von-Frey test. The class given is functional, organism-based. In short, it runs like this:
(§1)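 Female CD-1 mice pretreated sc with σ1 agonist PRE-084 (32 mg/kg) 5 min before sc test compound; 30 min later capsaicin 1 µg intraplantar. After 15 min, 0.5 g electronic von Frey stimulus on secondary hyperalgesia area; withdrawal latency averaged over three trials, 50 s cutoff. Effect as % antiallodynia versus HPMC-treated; 6-8 animals, one-way ANOVA plus Bonferroni.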

For data set [5], the system named is HepG2. The data set can be described thus: Cytotoxicity against human HepG2 assessed as reduction in cell viability at 1 to 100 uM after 20 hrs by neutral red uptake assay. The note with it: hepg2, 20 h. The class given is cell-based. The essentials:
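HepG2 seeded 3 x 10^4/well, 24 h, then 20 h serum-free exposure at 1, 10 or 100 µM. Neutral red 50 µg/mL for 3 h, washed, dye extracted with 50% ethanol/1% acetic acid, OD 550 nm. IC50 assigned as lowest concentration reaching ≥50% cytotoxicity against untreated cells; n = 4 (duplicate, two assays).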

Data set [6] deals with T1, Sigma intracellular receptor 2 (Rattus norvegicus, UniProt Q5U3Y7).
T1 sequence (Q5U3Y7 whole entry): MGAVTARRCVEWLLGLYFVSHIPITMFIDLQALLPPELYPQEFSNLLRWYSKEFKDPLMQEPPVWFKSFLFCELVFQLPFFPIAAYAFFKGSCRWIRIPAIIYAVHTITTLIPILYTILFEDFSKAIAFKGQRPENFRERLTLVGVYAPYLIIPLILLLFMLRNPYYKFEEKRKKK
Description: Displacement of [3H]-di-o-tolylguanidine from sigma2 receptor in rat liver membranes incubated for 120 mins by scintillation counting method. The class given is cell membranes.

The species entered for data set [7] is Sus scrofa. Particulars: at 1 µM.
In data set [8] the test system is Mus musculus. Description: Antiallodynic activity in CD-1 mouse model of capsaicin-induced mechanical allodynia assessed as increase in paw withdrawal threshold at 16 mg/kg, sc administered 30 mins before capsaicin addition and measured after 15 mins in presence of sigma1 receptor agonist PRE-084 by von-Frey test. The class given is functional, organism-based. In short, it runs like this: as §1

For data set [9], the target named is Delta-type opioid receptor (Homo sapiens, UniProt P41143). The data set can be described thus: Inhibition of DOR (unknown origin).
Delta-type opioid receptor, sequence (P41143 whole entry): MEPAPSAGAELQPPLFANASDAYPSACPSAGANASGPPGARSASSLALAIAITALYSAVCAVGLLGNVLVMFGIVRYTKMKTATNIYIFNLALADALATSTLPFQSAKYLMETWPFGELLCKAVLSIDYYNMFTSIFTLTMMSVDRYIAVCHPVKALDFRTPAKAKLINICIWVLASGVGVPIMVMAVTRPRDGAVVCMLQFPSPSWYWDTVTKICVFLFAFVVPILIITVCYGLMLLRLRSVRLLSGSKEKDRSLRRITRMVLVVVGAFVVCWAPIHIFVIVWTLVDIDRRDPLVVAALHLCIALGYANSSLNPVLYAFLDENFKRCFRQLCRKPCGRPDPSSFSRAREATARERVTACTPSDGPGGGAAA
In data set [10] the test system is Mus musculus. Description: Antiallodynic activity in CD-1 mouse model of capsaicin-induced mechanical allodynia assessed as increase in paw withdrawal threshold at 8 mg/kg, sc administered 30 mins before capsaicin addition and measured after 15 mins by von-Frey test. The class given is functional, organism-based. In short, it runs like this: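 Female CD-1 mice given compound or HPMC vehicle sc 30 min before intraplantar capsaicin (1 µg in 20 µL, 1% DMSO). 15 min later, electronic von Frey punctate stimulus (0.5 g) at least 5 mm from injection site; paw withdrawal latency, three trials 30 s apart, 50 s cutoff. % antiallodynic effect = [(LTD−LTS)/(CT−LTS)]×100; 6-8 mice per group, ANOVA with Bonferroni.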

Data set [11] concerns the target Alpha-1A adrenergic receptor (Homo sapiens) (UniProt P35348). Description: Displacement of [3H]prazosin from human adrenergic alpha1A receptor at 1 uM after 90 mins by scintillation counting method relative to control. The essentials:
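α1A adrenoceptor-enriched human membranes (10 µg), 0.2 nM [3H]prazosin in 50 mM HEPES, 5 mM MgCl2, 1 mM CaCl2, 0.2% BSA, pH 7.4; 90 min at 25 °C; 1 µM prazosin for nonspecific binding. Compound tested at 1 µM; bound ligand collected by filtration.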

In data set [12] the target is Sodium-dependent dopamine transporter (Homo sapiens) (UniProt Q01959). Description: Displacement of [3H]GBR12935 from human DAT at 1 uM after 120 mins by scintillation counting method relative to control. The essentials:
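DAT-enriched human membranes (5 µg), 2 nM [3H]GBR12935 in 50 mM Tris-HCl/100 mM NaCl pH 7.4, 0.1% DMSO, 120 min at 4 °C; 10 µM GBR12909 for nonspecific binding. Compound at 1 µM; displacement measured after filtration.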

A short description of data set [13]: Drug metabolism in mouse liver microsomes at 1 uM incubated for 1 hr in presence of NADPH by UPLC-MS analysis. The class given is ADME, Microsome. Particulars: read-out: Drug metabolism. In short, it runs like this: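 Liver microsomes, compound 1 µM, 37 °C for 1 h in 50 mM Na/K phosphate pH 7.4, 3 mM MgCl2, NADPH-regenerating system, CYP 0.3 nmol/mL. Aliquots at 0, 10, 20, 40, 60 min quenched with cold acetonitrile, supernatants by UPLC-MS/MS; % parent remaining at end reported. Terfenadine as positive control.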

In data set [14] the target is 5-hydroxytryptamine receptor 2B (Homo sapiens) (UniProt P41595). The data set can be described thus: Displacement of [3H]-LSD from recombinant human 5HT2B receptor at 1 uM after 30 mins by scintillation counting method relative to control. In short, it runs like this: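 Human 5-HT2B-enriched membranes (5 µg), 1 nM [3H]LSD in 50 mM Tris-HCl, 4 mM CaCl2, 1% ascorbic acid, pH 7.4, 0.1% DMSO; 30 min, 37 °C; 50 µM 5-HT for nonspecific binding. Single 1 µM compound concentration; displacement after filtration.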
5-hydroxytryptamine receptor 2B (Homo sapiens), sequence (P41595 whole entry): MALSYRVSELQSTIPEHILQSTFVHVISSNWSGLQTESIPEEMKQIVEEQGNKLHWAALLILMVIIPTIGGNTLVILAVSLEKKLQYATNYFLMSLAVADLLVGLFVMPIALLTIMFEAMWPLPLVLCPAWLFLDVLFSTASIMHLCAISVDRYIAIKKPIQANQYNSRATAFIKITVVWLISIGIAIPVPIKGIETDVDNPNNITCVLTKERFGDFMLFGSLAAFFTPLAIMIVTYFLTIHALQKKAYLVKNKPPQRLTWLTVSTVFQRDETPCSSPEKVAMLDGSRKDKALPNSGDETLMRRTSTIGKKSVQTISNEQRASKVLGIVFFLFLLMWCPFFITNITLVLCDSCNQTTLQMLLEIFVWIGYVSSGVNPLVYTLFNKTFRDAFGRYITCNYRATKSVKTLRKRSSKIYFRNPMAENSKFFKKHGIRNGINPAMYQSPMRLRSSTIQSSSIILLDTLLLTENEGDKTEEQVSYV

In data set [15] the target is Mu-type opioid receptor (Homo sapiens, UniProt P35372). The data set can be described thus: Agonist activity at MOR (unknown origin) by cAMP assay. The class given is functional. For orientation: cAMP levels reflect the balance of adenylyl cyclase and phosphodiesterase activity.
Mu-type opioid receptor, sequence (P35372 whole entry): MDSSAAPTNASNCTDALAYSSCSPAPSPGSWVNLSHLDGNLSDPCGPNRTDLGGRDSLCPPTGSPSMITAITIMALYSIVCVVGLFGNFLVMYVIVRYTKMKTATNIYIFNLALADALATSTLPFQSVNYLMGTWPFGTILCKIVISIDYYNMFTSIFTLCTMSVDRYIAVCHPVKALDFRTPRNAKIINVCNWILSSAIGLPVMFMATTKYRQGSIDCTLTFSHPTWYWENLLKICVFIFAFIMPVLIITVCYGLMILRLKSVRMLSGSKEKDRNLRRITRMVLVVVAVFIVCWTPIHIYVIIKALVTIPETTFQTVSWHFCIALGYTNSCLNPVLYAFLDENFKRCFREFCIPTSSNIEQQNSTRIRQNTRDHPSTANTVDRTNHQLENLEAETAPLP
The target in data set [16] is Kappa-type opioid receptor (Homo sapiens, UniProt P41145). Description: Inhibition of KOR (unknown origin).
Kappa-type opioid receptor, sequence (P41145 whole entry): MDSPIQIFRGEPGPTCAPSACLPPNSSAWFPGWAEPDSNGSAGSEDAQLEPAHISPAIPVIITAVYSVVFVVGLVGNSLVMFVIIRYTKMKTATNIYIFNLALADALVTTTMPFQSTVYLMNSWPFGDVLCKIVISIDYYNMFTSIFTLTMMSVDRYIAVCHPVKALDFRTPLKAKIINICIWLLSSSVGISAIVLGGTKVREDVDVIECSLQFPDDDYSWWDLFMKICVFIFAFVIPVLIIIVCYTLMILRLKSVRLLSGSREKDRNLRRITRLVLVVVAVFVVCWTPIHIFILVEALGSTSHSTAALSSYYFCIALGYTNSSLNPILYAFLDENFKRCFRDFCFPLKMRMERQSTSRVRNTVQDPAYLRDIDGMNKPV
Data set [17] concerns HepG2. The data set can be described thus: Cytotoxicity against human HepG2 assessed as reduction in cell viability at 1 to 100 uM after 20 hrs by MTT assay. The class given is cell-based. Particulars: hepg2, 20 h. The essentials: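 HepG2 cells, 3 x 10^4/well, grown 24 h in MEM/10% FBS, then exposed 20 h in serum-free medium to compound at 1, 10, 100 µM (from DMSO solutions). MTT 0.5 mg/mL for 4 h, formazan dissolved in DMSO, OD 550 nm. IC50 taken as lowest concentration giving ≥50% cytotoxicity versus untreated cells; duplicates in two assays (n = 4).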

The nature of data set [18]: Selectivity ratio of Ki for GluN2B/GluN1a (unknown origin) expressed in mouse L(tk-) cell membranes to Ki for sigma1 receptor in guinea pig brain cortex membranes. The class given is cell-based.

Sodium-dependent dopamine transporter (Homo sapiens), sequence (Q01959 whole entry): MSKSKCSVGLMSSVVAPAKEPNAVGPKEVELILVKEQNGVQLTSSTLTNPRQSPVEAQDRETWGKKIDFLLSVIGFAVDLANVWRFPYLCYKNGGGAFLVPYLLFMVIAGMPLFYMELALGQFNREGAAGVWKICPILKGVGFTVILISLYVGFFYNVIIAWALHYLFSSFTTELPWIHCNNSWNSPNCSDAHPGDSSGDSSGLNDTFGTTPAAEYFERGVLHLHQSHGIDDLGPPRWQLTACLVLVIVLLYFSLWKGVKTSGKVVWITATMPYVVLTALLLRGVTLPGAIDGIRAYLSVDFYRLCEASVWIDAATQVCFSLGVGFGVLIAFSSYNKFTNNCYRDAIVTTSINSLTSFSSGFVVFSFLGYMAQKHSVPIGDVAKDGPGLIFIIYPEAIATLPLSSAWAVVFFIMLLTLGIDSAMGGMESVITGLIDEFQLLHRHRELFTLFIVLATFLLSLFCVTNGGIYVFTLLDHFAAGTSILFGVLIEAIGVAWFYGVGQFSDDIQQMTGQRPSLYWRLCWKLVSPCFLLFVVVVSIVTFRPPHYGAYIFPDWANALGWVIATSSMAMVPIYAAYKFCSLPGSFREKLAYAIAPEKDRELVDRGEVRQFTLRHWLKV
Alpha-1A adrenergic receptor (Homo sapiens), sequence (P35348 whole entry): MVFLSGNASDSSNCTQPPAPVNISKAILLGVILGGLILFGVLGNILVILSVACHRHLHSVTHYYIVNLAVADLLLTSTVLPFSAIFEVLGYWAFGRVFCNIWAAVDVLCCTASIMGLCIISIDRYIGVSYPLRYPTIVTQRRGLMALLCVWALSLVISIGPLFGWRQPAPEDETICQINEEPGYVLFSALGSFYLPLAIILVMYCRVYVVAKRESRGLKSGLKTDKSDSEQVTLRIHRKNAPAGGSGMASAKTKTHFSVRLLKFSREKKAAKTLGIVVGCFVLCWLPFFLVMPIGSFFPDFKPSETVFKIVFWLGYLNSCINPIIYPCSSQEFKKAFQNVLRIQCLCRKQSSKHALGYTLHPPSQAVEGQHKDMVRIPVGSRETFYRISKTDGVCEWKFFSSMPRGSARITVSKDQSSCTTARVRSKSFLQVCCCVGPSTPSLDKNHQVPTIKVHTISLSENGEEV
Histamine H1 receptor (Homo sapiens), sequence (P35367 whole entry): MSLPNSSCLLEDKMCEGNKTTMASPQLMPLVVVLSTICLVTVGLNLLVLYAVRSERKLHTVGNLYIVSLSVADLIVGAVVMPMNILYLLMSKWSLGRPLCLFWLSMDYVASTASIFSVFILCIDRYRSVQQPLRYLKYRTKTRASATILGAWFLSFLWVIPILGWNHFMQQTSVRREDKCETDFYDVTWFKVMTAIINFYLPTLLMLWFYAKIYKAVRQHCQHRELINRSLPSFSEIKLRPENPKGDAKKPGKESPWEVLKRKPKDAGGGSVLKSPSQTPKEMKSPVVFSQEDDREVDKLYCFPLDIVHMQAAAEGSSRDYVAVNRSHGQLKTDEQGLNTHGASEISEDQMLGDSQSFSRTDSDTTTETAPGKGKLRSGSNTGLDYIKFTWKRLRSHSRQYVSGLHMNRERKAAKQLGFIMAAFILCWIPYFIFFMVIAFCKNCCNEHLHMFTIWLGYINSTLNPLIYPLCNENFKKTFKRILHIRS

The term inhibition denotes how much of the control response was suppressed. By IC50 is commonly meant the concentration that gives 50% inhibition. Read a low IC50 as greater potency. What is called Ki is a dissociation constant, usually derived from enzyme kinetics or from competition with a known ligand. Usually EC50 stands for the concentration needed to bring the measured effect to its halfway point. On to `COc1ccc2c(c1)CCN(CCC(F)Cc1ccccc1)CC2` (stereo not drawn), for which the Stability entry in [1] was “Stable”. Besides, the inhibition in [2] is under 50%; in data set [7] it was 21%; in [11], under 50%; in data set [12], under 50%; in data set [14] it was under 50%. For the same molecule, the midpoint of inhibition in data set [3], the IC50, lay at 553 nM. Also, the outcome in data set [4] and in [10] was Active. In addition, the Activity result in data set [5] and in data set [17] was “Toxic” each time. Besides, the results for the Ki in [6], in data set [9] and in data set [16] were 115 nM, over 1000 nM and over 1000 nM, respectively. Also, in data set [8], the outcome was inactive. In data set [13], the metabolised at 1 h, 1 µM amounted to 100%. This molecule also came in with an EC50 in data set [15] of over 10000 nM. Also, the Ratio Ki in data set [18] was under 18.
